Assay: Toxicity liver stage against HepG2, at 10uM
Assay type: cell-based
Set-up: test concentration 10 uM, cell line HepG2-A16-CD81EGFP
Conditions: human, HepG2-A16-CD81EGFP cells; read-out: INHIBITION
In short: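 Uninfected HepG2-A16-CD81EGFP cells, 3 × 10^3 per well, 1536-well, plated on prespotted compound at 10 μM final, parasite-free screening media added to match infected plates; puromycin 10 μM positive, DMSO 0.5% negative; run in parallel with 48 h PbLuc assay at 37 °C, 5% CO2; viability by CellTiter-Glo luminescence, normalized to controls.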

Row | SMILES | cytotoxicity at 10 µM
1 | Cc1ccccc1CSCCn1nc2ccccn2c1=O | 2.57%
2 | COCCN1C[C@H]2CN(Cc3cccc(OC(F)(F)F)c3)CCN2C1=O | 2.67%
3 | CC1(C)CC(NC(=O)c2cnn(-c3ccccc3F)c2N)CC(C)(C)N1 | -4.14%
4 | O=C(NCC(=O)N1CCCC1)c1nc(Cc2c(Cl)cccc2Cl)no1 | 2.63%
5 | O=c1nc(SCc2ccncc2)c2c(n1CCO)CCC2 | 6.9%
6 | O=C(NCCS(=O)(=O)N1CCN(c2ncccn2)CC1)C1CCCC1 | -3.91%
7 | COCCN(Cc1ccoc1)S(=O)(=O)c1ccc(F)c(Cl)c1 | -7.93%
8 | CCC(CC)C(=O)N1CCOC2(CNC2)C1 | -0.184%
9 | Fc1cnc(N2CC[C@@H](N3CCOCC3)[C@@H]2Cc2ccccc2)nc1 | 3.67%
10 | CN(C)CCNC(=O)c1ccc2c(-c3nccs3)noc2c1 | 9.28%
11 | COCCC1COC2(CCN(C(=O)C3CCCC3)CC2)C1 (stereo unspecified) | 6.13%
12 | Cc1ccc2c(n1)N(CCn1cccn1)CCN(C(=O)NC(C)C)C2 | 13.3%
13 | CC(C)CCC(=O)N1CC[C@@H]2[C@H](CC1)N(S(C)(=O)=O)CCS2(=O)=O | 3.7%
14 | CS(=O)(=O)N1CCc2sc(C(=O)NCc3ccccc3)cc21 | 0.997%
15 | O=c1cc(Cn2ccnc2)nc2n1CCCN(Cc1ccncc1)C2 | -0.559%
16 | CCOc1ccc(CNCCCn2ccnc2)cc1Br | -6.81%
17 | O=c1nc(CNc2ccccc2)[nH]n1Cc1ccccc1 | 4.13%
18 | CC(C)Oc1ccccc1C1CC(=O)Nc2c1cnn2C (stereo unspecified) | 2.09%
19 | O=c1c2cnc(N3CCCCC3)nc2ccn1Cc1ccco1 | -9.69%

Row | SMILES | cytotoxicity at 10 µM
20 | CCC(Oc1ccccc1)c1nn2c(CN(CC)CC)nnc2s1 (stereo unspecified) | 4.91%
21 | Cc1nc(C(=O)N2CCCC2c2cncc(CN3CCCC3)n2)co1 (stereo unspecified) | 8.99%
22 | COCC(=O)N1CCCC1(C)c1nc(C)cc(O)n1 (stereo unspecified) | -28.5%
23 | CC(C)c1ncc(CNC2(c3ccc(Cl)cc3)CC2)cn1 | -32.3%
24 | O=C(N[C@@H]1CCC[C@@H](N2CCOCC2)[C@@H]1O)c1cnn2cccnc12 | -21.9%
25 | Cc1noc(C)c1-c1ccc(C2CCCN2C(=O)c2cnn(C)c2)nc1 (stereo unspecified) | -16.7%
26 | CCc1c(C)nc2cc(C3CCN(Cc4cccnc4)C3)nn2c1O (stereo unspecified) | -25.4%
27 | COc1ncccc1C(=O)Nc1cccc(C[S+](C)[O-])c1C (stereo unspecified) | 2.28%
28 | CCS(=O)(=O)Nc1ccc2[nH]c(C3CCC3)nc2c1 | -13.2%
29 | CC(NC(=O)c1ccoc1)C(=O)N(C)Cc1ccsc1 (stereo unspecified) | -1.77%
30 | Cc1csc(CCNC(=O)c2ccc(N(C)C)c(F)c2)n1 | 7.15%
31 | CNS(=O)(=O)c1cccc(CNC(=O)CCc2ccsc2)c1 | 13.5%
32 | CCOCCNCC1CCN(CCO)CC1 | -1.46%
33 | Cc1cccc(Oc2ccccc2CNC(=O)C2CCNC(=O)C2)c1 (stereo unspecified) | 3.6%
34 | N#Cc1ccc(SCCC(=O)NC(N)=O)cc1 | -2.66%
35 | Cc1noc(CCNC(=O)NCc2ccc(OC3CCCC3)cc2)n1 | 13.2%
36 | COc1ccsc1C(=O)NCCNc1ccccc1 | -4.15%
37 | COc1ccc(CNC(=O)N2CCCC(Nc3ccccc3)C2)cn1 (stereo unspecified) | -4.57%
38 | CC(Oc1ccc(OCc2ncc(C(C)C)o2)cc1)C(N)=O (stereo unspecified) | -10.4%

Row | SMILES | cytotoxicity at 10 µM
39 | CCNC(=O)CCC(=O)NC(Cc1ccccc1)c1sccc1C (stereo unspecified) | -6.69%
40 | CC(=O)c1ccc(C(=O)Nc2ccnc(N(C)C)n2)cc1 | 2.49%
41 | CC(=O)N(C)Cc1cccc(NC(=O)CCCc2nc(C(C)C)no2)c1 | -2.07%
42 | CC(=O)NCCOc1c(C)cccc1C | -2.33%
43 | COc1ccccc1NC(=O)NC(C)c1nc[nH]n1 (stereo unspecified) | 2.8%
44 | O=C(CCc1ncc(-c2ccc(F)cc2)o1)NCCN1CCOCC1 | 10.6%
45 | O=S(=O)(CCCN1CCOC(Cn2cccn2)C1)c1ccccc1 (stereo unspecified) | -2.54%
46 | COCC(NC(=O)c1ccco1)c1cccc(C(F)(F)F)c1 (stereo unspecified) | -3.96%
47 | Cc1nn(C)c(N2CCOCC2)c1CNC(C(N)=O)c1ccccc1 (stereo unspecified) | -6.86%
48 | O=C(NCc1cccnc1)N1CCSCC1CCO (stereo unspecified) | -1.46%
49 | CCN(CCS(=O)(=O)CC)CC1CCCO1 (stereo unspecified) | -0.157%
50 | CC(C)c1nnc(NC(=O)N2CCCC2c2ccncc2)s1 (stereo unspecified) | 5.6%
51 | Cc1cnc(C(C)(C)NC(=O)NCc2cccnc2OC(C)C)s1 | 8.46%
52 | CN1CCC(NC(=O)Nc2ccc(F)c(-n3cccc3)c2)C1=O (stereo unspecified) | -135%
53 | CS(=O)(=O)NCC1CCCN(Cc2ccccc2F)C1 (stereo unspecified) | -3.65%
54 | CN1C(=O)CCN(C(=O)C2CC=CC2)c2ccccc21 | 8.96%
55 | O=C(NCc1ccncc1)N1CC(Cc2ccccc2F)C1 | -8.85%
56 | COCCNC(=O)NC(=O)CNc1c(F)cccc1N1CCCC1 | -2.05%

Reference: ChEMBL document CHEMBL4513216, “Probing the Open Global Health Chemical Diversity Library for Multistage-Active Starting Points for Next-Generation Antimalarials” (ACS Infect Dis, 2020)
